Experiment [1] deals with HUVEC. Briefly: Growth inhibition of HUVEC by WST-8 assay. It is filed as functional, cell-based. As to conditions: Homo sapiens. In outline: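 HUVECs (passages 2–8), 3 × 10^3 cells/well on collagen, adhered 12 h in EGM-2, then 12 h in EGM-2 lacking VEGF and bFGF. VEGF (1 nM) plus compound added for 72 h at 37 °C, 5% CO2. WST-8 added 2 h, absorbance at 450 nm; Ki8751 as positive control.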
A general note: Tetrazolium dyes change colour on reduction, which living cells bring about.

Experiment [2] addresses Vascular endothelial growth factor receptor 2 (Homo sapiens, UniProt P35968). Briefly: Inhibition of recombinant human VEGFR2. In outline:
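Recombinant VEGFR2 tyrosine kinase activity measured by ELISA using a universal tyrosine kinase assay kit; Ki8751 as positive control.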

Experiment [3] relates to HUVEC. The experiment is described as follows: Antiangiogenic activity in HUVEC assessed as inhibition of tubule network formation after 16 hrs by fluorescence microscopic technique. It counts as functional, cell-based. As to conditions: Homo sapiens. A digest of the protocol: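 HUVECs (passages 2–8) plated at 1.6 × 10^4 cells on polymerized Matrigel with test compound at 2.5, 5, 7.5 or 10 μM; suramin 10 μM as positive control. Incubated 16 h, 37 °C, 5% CO2. Calcein-AM stained, imaged by fluorescence microscopy at 4×, total tubule length quantified.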

Experiment [4] concerns HUVEC. Briefly: Antiinvasive activity in HUVEC by matrigel assay at 2.5 uM after 22 hrs by fluorescence microscopic technique. It is filed as functional, cell-based. As to conditions: Homo sapiens. A digest of the protocol: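 HUVECs starved 5 h in serum-free EBM-2 with 0.2% BSA, then 1 × 10^5 cells with compound (2.5 or 5 μM) loaded into inserts coated with 0.2 mg/mL Matrigel. Lower chamber: EBM-2, 0.2% BSA, 20 ng/mL VEGF, 1% FBS plus compound. After 22 h at 37 °C, invaded cells calcein-AM labeled, read at 494/517 nm; mean ± SD, n = 3.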

For five compounds, IC50 and inhibition results are on record in ChEMBL document CHEMBL3232747, “Potential anti-angiogenesis effects of p-terphenyl compounds from Polyozellus multiplex” (J Nat Prod, 2014).

Calls of active or inactive are those of the source. No cut-off for these calls is given here.

One may read the IC50 as the concentration at which inhibition is half-maximal.

Vascular endothelial growth factor receptor 2, sequence (P35968 whole entry): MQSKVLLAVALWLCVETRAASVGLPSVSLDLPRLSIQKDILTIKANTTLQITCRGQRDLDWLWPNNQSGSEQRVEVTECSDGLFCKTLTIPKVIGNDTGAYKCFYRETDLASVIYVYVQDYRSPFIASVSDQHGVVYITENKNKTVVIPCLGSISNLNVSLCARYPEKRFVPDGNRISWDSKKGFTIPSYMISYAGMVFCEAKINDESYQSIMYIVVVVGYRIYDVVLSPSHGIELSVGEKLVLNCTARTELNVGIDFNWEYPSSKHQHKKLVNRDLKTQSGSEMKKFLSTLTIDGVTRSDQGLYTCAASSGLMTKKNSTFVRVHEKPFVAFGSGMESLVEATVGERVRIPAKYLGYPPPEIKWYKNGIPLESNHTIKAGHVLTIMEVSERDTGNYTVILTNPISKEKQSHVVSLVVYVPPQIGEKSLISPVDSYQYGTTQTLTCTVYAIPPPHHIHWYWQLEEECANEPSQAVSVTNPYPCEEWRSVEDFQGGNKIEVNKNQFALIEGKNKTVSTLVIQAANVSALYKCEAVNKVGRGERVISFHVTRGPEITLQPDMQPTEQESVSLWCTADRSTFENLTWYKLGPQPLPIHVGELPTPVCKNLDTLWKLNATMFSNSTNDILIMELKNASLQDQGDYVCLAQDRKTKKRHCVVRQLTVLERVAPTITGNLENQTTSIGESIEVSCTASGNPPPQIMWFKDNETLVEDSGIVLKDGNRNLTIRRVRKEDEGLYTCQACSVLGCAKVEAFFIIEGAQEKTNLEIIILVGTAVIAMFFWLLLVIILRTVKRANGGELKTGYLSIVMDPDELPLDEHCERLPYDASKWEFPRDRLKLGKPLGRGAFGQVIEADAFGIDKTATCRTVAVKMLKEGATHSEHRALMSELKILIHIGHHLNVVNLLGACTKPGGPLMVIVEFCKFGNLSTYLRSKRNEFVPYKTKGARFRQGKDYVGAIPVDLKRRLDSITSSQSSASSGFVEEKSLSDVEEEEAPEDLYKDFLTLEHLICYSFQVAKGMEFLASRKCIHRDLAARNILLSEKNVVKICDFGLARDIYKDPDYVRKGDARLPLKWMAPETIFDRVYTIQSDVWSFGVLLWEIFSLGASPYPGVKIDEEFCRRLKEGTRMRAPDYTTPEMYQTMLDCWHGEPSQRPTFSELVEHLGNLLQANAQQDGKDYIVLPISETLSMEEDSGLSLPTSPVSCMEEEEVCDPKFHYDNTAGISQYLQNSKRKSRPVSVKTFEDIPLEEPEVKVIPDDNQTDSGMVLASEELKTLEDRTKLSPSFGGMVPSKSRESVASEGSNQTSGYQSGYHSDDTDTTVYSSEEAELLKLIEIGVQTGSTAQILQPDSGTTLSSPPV

For the compound `CC(=O)CC1(O)C(=O)c2c(oc3cc(O)c(O)cc23)-c2oc3cc(O)c(O)cc3c21` (racemic), the IC50 worked out at 21.4 µM in the experiment on HUVEC [1] and 52 µM in experiment [2]. The inhibition entry with HUVEC [3] was “inactive”.

In the case of `CC(=O)Oc1c2oc3cc(O)c(O)cc3c2c(OC(C)=O)c2oc3cc(O)c(O)cc3c12` [POLYOZELLIN], the figures for the IC50 (with HUVEC [1]; in experiment [2]) were 10.2 µM and 66 µM, respectively. In the experiment with HUVEC [3], the inhibition result was “inactive”.

Consider `O=C1C(=O)c2c(oc3cc(O)c(O)cc23)-c2oc3cc(O)c(O)cc3c21`, for which the results for the IC50 (with HUVEC [1]; in experiment [2]) were 7.6 µM and 32 µM, respectively. In the experiment with HUVEC [3], the inhibition result is “Dose-dependent effect”. For the same compound, the inhibition entry in the experiment on HUVEC [4] is “Active”.

With `COc1cc2nccc(Oc3ccc(NC(=O)Nc4ccc(F)cc4F)c(F)c3)c2cc1OC`, the IC50 came to 1.4 µM in the experiment on HUVEC [1] and 2.4 µM in experiment [2].

Regarding `O=C1c2oc3cc(O)c(O)cc3c2C(=O)c2oc3cc(O)c(O)cc3c21`, the IC50 in the experiment with HUVEC [1] is 3.4 µM; in experiment [2] it was 70 µM. For the same compound, in the experiment with HUVEC [3], the inhibition entry is “Dose-dependent effect”. Further, in the experiment with HUVEC [4], the inhibition entry is “Active”.
